T cruzi growth-1 – blocks T. cruzi growth in NIH3T3 culture; T. cruzi beta-gal in NIH3T3, GalScreen luminescence, 90 h; inhibition, % at 8.34 µM; 5.9% of 77,000 active;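 active means mean inhibition above about 93%, with at least 55% of replicates each passing it, limit read from the data, passing the limit was not always enough; inconclusive means only one of those two conditions holds; inactive means neither condition holds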
IDH1 mut inh – inhibitors of human IDH1 R132H | AID 624101 | inhibition, % at 10 µM | O75874 | 0.18% of 70,000 active | IDH1 R132H reductase, diaphorase/resazurin fluorescence, 60 min; in the data active means inhibition above about 34%; inconclusive means no clear call, values can overlap the other calls; inactive means below about 11%
GASC1 inh – inhibitors of human demethylase GASC-1 KDM4C. GST-KDM4C 2-372, H3K9me3 peptide, LANCE TR-FRET. inhibition, % at 12.5 µM. 0.15% of 96,000 active. AID 720574;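 active means mean replicate inhibition above about 25%, with at least 55% of replicates also reaching it, limit read from the data, passing the limit was not always enough; inconclusive means only one of those two conditions met; inactive means neither condition met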
Target sequence (Q9H3R0 2-372 limits assumed): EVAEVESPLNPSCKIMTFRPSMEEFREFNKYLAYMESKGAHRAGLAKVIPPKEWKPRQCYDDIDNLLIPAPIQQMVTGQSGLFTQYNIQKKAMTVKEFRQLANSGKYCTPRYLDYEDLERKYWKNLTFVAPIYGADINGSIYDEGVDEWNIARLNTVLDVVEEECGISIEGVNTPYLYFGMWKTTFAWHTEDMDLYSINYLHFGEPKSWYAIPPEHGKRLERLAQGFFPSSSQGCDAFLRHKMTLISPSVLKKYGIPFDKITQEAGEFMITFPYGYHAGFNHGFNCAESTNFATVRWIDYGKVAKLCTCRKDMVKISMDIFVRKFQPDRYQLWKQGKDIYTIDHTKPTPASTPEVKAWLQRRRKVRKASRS
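Test system: N-terminal GST-fused human GASC-1 (KDM4C) fragment, residues 2-372; quantity: GASC-1 enzyme at 10 nM final in reaction; dosing: single dose; schedule: 30 min demethylation and 1 h detection at room temperature; signal: LANCE TR-FRET, excitation 340 nm, emissions 618 and 671 nm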
T cruzi growth-2 – blocks T. cruzi growth in NIH3T3 host cells | shares compounds with T cruzi growth-1 | T. cruzi beta-gal in NIH3T3, GalScreen luminescence, 90 h | inhibition, % at 8.35 µM | 72% of 5,600 active | AID 651739;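 active means mean replicate inhibition above about 95% and at least 55% of replicates individually reaching it, limit read from the data; inconclusive means only one of the two criteria is met; inactive means neither criterion is met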
T cruzi growth-3 – inhibitors of T. cruzi proliferation | 21% of 5,600 active | T. cruzi beta-gal in NIH3T3, GalScreen luminescence, 90 h | inhibition, % at 2.09 µM | shares compounds with T cruzi growth-1;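 active means mean inhibition above about 95%, with at least 55% of replicates also reaching it, limit read from the data; inconclusive means meets just one of the two conditions; inactive means meets neither condition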
3T3 cytotox – cytotoxicity in mouse NIH/3T3 fibroblasts. shares compounds with T cruzi growth-1. NIH/3T3 viability, CellTiter-Glo ATP luminescence, 90 h. cytotoxicity (signal decrease), % at 8.35 µM. 14% of 5,600 active. AID 651742;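 active means mean signal decrease across replicates above about 35% based on untreated-well scatter, with enough replicates individually passing, limit read from the data; inconclusive means no rule stated though some were filed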
NIH3T3 tox 2 – NIH/3T3 (mouse) viability loss. NIH/3T3 viability, CellTiter-Glo ATP luminescence, 90 h. 56% of 5,600 active. AID 651744. shares compounds with T cruzi growth-1. inhibition, % at 24.9 µM;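 active means mean loss of cell viability signal at or above a set limit, and enough replicates individually reaching it; inconclusive means meets only the mean limit or only the replicate share; inactive means meets neither condition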
A number is an active result; - = inactive; ? = inconclusive; . = not tested or not shown; ! = a repeat was not active. The entries come from a sample that favours hits as a whole.

SMILES	T cruzi growth-1	IDH1 mut inh	GASC1 inh	T cruzi growth-2	T cruzi growth-3	3T3 cytotox	NIH3T3 tox 2
C/C=C/c1ccc2c(c1)O[C@@H](CN(C)Cc1ccccc1F)[C@@H](C)CN([C@H](C)CO)S2(=O)=O	119	-	-	105	-	-	105
C[C@H](CO)N1C[C@H](C)[C@@H](CN(C)C(=O)Nc2ccccc2)OCc2cn(nn2)CCCC1=O	127.4!	-	-	-	-	-	-
CN1c2ccc(-c3ccccc3)cc2[C@H]2[C@H](CCN2C(=O)Cc2cccnc2)[C@H]1CO	?	.	-	99	-	-	-
CCc1csc(N2[C@@H](C#N)[C@H](c3ccc(C#Cc4ccc(F)cc4)cc3)[C@@H]2CO)n1	105.9	.	-	97.2	109.7	-	-
C[C@H]1CN([C@@H](C)CO)C(=O)c2cc(NS(=O)(=O)c3ccccc3)ccc2O[C@@H]1CN(C)Cc1ccc(C(=O)O)cc1	-	-	-	.	.	.	.
C[C@H](CO)N1C[C@H](C)[C@H](CN(C)C(=O)Nc2ccc(C(F)(F)F)cc2)Oc2ncc(Br)cc2C1=O	-	.	-	.	.	.	.
CC=Cc1ccc2n(c1=O)C[C@@H]1[C@@H](CO)[C@H](C(=O)N3CCc4ccccc4C3)N(C(=O)C3CC3)[C@H]21 (mixture of isomers)	107	.	-	-	-	-	-
OC[C@@H]1[C@H](c2ccc(C3=CCCCC3)cc2)[C@@H](CNC2CCCC2)N1CC1CC1	.	.	-	.	.	.	.
CC(C)(C)OC(=O)NC/C=N/NC(=O)CCCCCCC(=O)O	.	-	.	.	.	.	.
COc1ccc(S(=O)(=O)Nc2cccc3c2O[C@@H](CN(C)Cc2ccc(C(=O)O)cc2)[C@@H](C)CN([C@@H](C)CO)C3=O)cc1	-	-	-	.	.	.	.
COc1ccc2c3c(n(C)c2c1)[C@@H](CO)N(C)CC31CN(S(=O)(=O)c2cccc(F)c2)C1	.	.	-	.	.	.	.
C[C@H]1CN([C@@H](C)CO)S(=O)(=O)c2ccc(C#Cc3ccccc3F)cc2O[C@@H]1CN(C)C(=O)Cc1ccccc1	121	-	-	106	107	-	103
N#C[C@H]1[C@@H](c2ccccc2-c2ccccc2)[C@H](CO)N1C(=O)Cc1cccnc1	.	.	-	.	.	.	.
Cc1ccc(S(=O)(=O)N(C)C[C@@H]2OCCCC[C@H](C)Oc3ccc(NC(=O)Nc4ccc(F)cc4)cc3C(=O)N([C@@H](C)CO)C[C@H]2C)cc1	106	-	-	102	-	-	-
Cc1cc(C)c(OCC(=O)Nc2c[nH]c(=O)[nH]c2=O)cc1C	.	-	.	.	.	.	.
CO[C@@H]1CN(C)C(=O)c2ccc(NC(=O)Cc3ccccc3)cc2OC[C@H](C)N(CC2CC2)C[C@@H]1C	-	-	-	.	.	.	.
CO[C@H]1CN(C)C(=O)c2cc(NS(=O)(=O)c3cccc(F)c3)ccc2OC[C@@H](C)N(Cc2cc(F)ccc2F)C[C@H]1C	?	-	-	111	-	-	52
O=C(C[C@H]1C[C@@H]2c3cc(NC(=O)c4ccc5c(c4)OCO5)ccc3O[C@@H]2[C@@H](CO)O1)NCc1cc(F)ccc1F	-	-	-	.	.	.	.
CN1C(=O)c2cc(NC(=O)c3cccc(Cl)c3)ccc2OC[C@@H]2O[C@H](CC(=O)NC3CCCCC3)CC[C@@H]21	100	.	-	99	-	-	60
Cc1ccc(S(=O)(=O)N(C)C[C@@H]2OCCCC[C@H](C)Oc3ccc(NC(=O)Nc4ccccc4)cc3C(=O)N([C@@H](C)CO)C[C@@H]2C)cc1	108	-	-	102	-	-	-
C[C@@H]1CN([C@@H](C)CO)C(=O)c2cc(C#Cc3ccccc3F)cnc2O[C@@H]1CN(C)S(C)(=O)=O	-	-	-	.	.	.	.
COc1ccccc1-c1ccc2c(c1)O[C@H](CN(C)S(=O)(=O)c1ccccc1)[C@@H](C)CN([C@H](C)CO)S2(=O)=O	-	-	.	.	.	.	.
C[C@H]1CCCCO[C@@H](CN(C)C(=O)Nc2ccccc2)[C@@H](C)CN([C@@H](C)CO)C(=O)c2cc(NC(=O)Nc3ccc(C(F)(F)F)cc3)ccc2O1	.	-	-	.	.	.	.
Cc1ccc(N(C(C)C(=O)Nc2ccccc2C(=O)N2CCCC2)S(C)(=O)=O)cc1 (stereo unspecified)	.	-	.	.	.	.	.
COc1ccccc1-c1ccc([C@@H]2[C@@H](C#N)N(C(=O)NC3CCCCC3)[C@@H]2CO)cc1	-	.	-	.	.	.	.
SMILES	T cruzi growth-1	IDH1 mut inh	GASC1 inh	T cruzi growth-2	T cruzi growth-3	3T3 cytotox	NIH3T3 tox 2
C/C=C/c1ccccc1[C@@H]1[C@@H](CO)N(C(=O)c2cccnc2)[C@H]1C#N	.	.	-	.	.	.	.
NCC[C@H]1CC[C@@H](NS(=O)(=O)c2ccc(Cl)cc2)[C@H](CO)O1	-	-	-	.	.	.	.
CO[C@@H]1CN(C)C(=O)c2ccc(NS(=O)(=O)c3cccc(F)c3)cc2OC[C@H](C)NC[C@H]1C	-	-	-	.	.	.	.
C[C@H]1CN([C@@H](C)CO)S(=O)(=O)c2ccc(Br)cc2O[C@H]1CN(C)Cc1ccccc1F	.	.	-	.	.	.	.
C[C@H](CO)N1C[C@H](C)[C@@H](CN(C)Cc2ccc(C(=O)Nc3ccccc3N)cc2)Oc2c(NC(=O)c3nc4ccccc4s3)cccc2C1=O	106	.	-	108	-	-	-
Cc1cc(C)c(OCC(O)CN2CCN(CCO)CC2)c(C)c1 (stereo unspecified)	.	-	.	.	.	.	.
CC(C)(C)[S@](=O)N1Cc2cc(C(=O)N3CCOCC3)nc(-c3cccc(Br)c3)c2[C@@H]1CCO	.	.	-	.	.	.	.
CN(C)CC(=O)N1CCCCN2[C@H](CO)[C@H](c3ccc(/C=C/c4ccccc4)cc3)[C@@H]2C1	100.6	.	-	111.8	110.1	89.0	104.3
CC(C)C#Cc1ccc2c(c1)O[C@H](CN(C)C(=O)NC(C)C)[C@H](C)CN([C@@H](C)CO)S2(=O)=O	-	-	-	.	.	.	.
O=S(=O)(c1ccc(F)cc1)N1CCCCN2[C@H](C1)[C@H](c1ccc(-c3ccccc3F)cc1)[C@@H]2CO	108.1	.	.	104.7	105.0	-	101.7
C[C@@H]1CN([C@H](C)CO)C(=O)c2cccc(NC(=O)CCCCCC(=O)Nc3ccccc3N)c2O[C@@H]1CN(C)S(=O)(=O)c1ccccc1	.	-	-	.	.	.	.
C[C@@H]1CCCCO[C@@H](CN(C)S(=O)(=O)c2ccc(F)cc2)[C@H](C)CN([C@H](C)CO)C(=O)c2cc(NC(=O)Nc3ccc(F)cc3)ccc2O1	100	.	-	104	-	-	-
C[C@@H]1CN([C@H](C)CO)C(=O)c2cc(NC(=O)C3CC3)ccc2O[C@@H]1CN(C)S(=O)(=O)c1cn(C)cn1	-	-	-	.	.	.	.
CC(C)CC#Cc1ccc2c(c1)O[C@@H](CN(C)C(=O)c1ccncc1)[C@H](C)CN([C@H](C)CO)S2(=O)=O	-	-	-	.	.	.	.
COc1ccc(S(=O)(=O)Nc2ccc3c(c2)C(=O)N([C@@H](C)CO)C[C@H](C)[C@H](CN(C)Cc2ccc(-c4ccccc4)cc2)O3)cc1	?	-	-	103	-	-	88
O=S1(=O)N=C(N(CCO)c2ccc(Cl)cc2)c2ccccc21	.	-	.	.	.	.	.
C[C@@H]1CCCCO[C@H](CN(C)S(=O)(=O)c2ccc(F)cc2)[C@@H](C)CN([C@H](C)CO)C(=O)c2cc(NC(=O)NC3CCCCC3)ccc2O1	-	-	-	.	.	.	.

Screening data deposited in PubChem BioAssay by Broad Institute.
